# GASC1 inh = blocks human GASC-1 (KDM4C) demethylase activity | GST-KDM4C 2-372, H3K9me3 peptide, LANCE TR-FRET | Q9H3R0 | inhibition, % at 12.5 µM | hit rate 0.15% among 96,000 | AID 720574;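 active = mean replicate inhibition above about 25%, with at least 55% of replicates also reaching it, limit read from the data, passing the limit was not always enough; inconclusive = only one of those two conditions met; inactive = neither condition met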
# Target sequence (Q9H3R0 2-372 limits assumed): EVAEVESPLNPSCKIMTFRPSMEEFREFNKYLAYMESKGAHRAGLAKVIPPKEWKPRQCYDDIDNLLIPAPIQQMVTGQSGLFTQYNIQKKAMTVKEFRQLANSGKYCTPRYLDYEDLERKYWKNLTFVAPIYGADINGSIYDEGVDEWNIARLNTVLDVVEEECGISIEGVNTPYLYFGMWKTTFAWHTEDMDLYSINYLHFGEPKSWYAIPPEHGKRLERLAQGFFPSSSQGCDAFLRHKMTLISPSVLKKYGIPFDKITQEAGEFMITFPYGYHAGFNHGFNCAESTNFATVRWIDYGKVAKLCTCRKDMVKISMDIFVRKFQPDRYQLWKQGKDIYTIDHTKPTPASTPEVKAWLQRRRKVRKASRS
#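 System: N-terminal GST-fused human GASC-1 (KDM4C) fragment, residues 2-372; amount: enzyme final amount 10 nM; incubation: reaction 30 min RT, detection step 1 h RT; medium: HEPES buffer, pH 7.5, plus ascorbate; technique: LANCE TR-FRET, Eu antibody, ULight-streptavidin, EDTA, ex 340 nm, em 618/671 nm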
# T cruzi growth-1 = T. cruzi proliferation inhibition. AID 624255. inhibition, % at 8.34 µM. hit rate 5.9% among 77,000. T. cruzi beta-gal in NIH3T3, GalScreen luminescence, 90 h;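 active = mean inhibition above about 93%, with at least 55% of replicates each passing it, limit read from the data, passing the limit was not always enough; inconclusive = only one of those two conditions holds; inactive = neither condition holds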
# IDH1 R132H inh = IDH1 R132H (human) inhibition | hit rate 0.18% among 70,000 | O75874 | IDH1 R132H reductase, diaphorase/resazurin fluorescence, 60 min | inhibition, % at 10 µM; in the data active = inhibition above about 34%; inconclusive = no clear call, values can overlap the other calls; inactive = below about 11%;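 also: 0% = DMSO and 100% = no enzyme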
# Pf Dd2 inh = inhibitors of Plasmodium falciparum Dd2 growth | P. falciparum Dd2 growth, SYBR Green, 72 h; active compounds read low | activity change, % at 10 µM | hit rate 2.3% among 94,000 | AID 1159554; in the data active = activity change below about -80%; inconclusive = no clear call, values can overlap the other calls
# T cruzi growth-2 = Trypanosoma cruzi proliferation inhibition; shares compounds with T cruzi growth-1; inhibition, % at 8.35 µM; hit rate 72% among 5,600; AID 651739; T. cruzi beta-gal in NIH3T3, GalScreen luminescence, 90 h;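 active = mean replicate inhibition above about 95% and at least 55% of replicates individually reaching it, limit read from the data; inconclusive = only one of the two criteria is met; inactive = neither criterion is met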
# T cruzi growth-3 = Trypanosoma cruzi proliferation inhibition; shares compounds with T cruzi growth-1; T. cruzi beta-gal in NIH3T3, GalScreen luminescence, 90 h; inhibition, % at 2.09 µM; hit rate 21% among 5,600; AID 651740;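 active = mean inhibition above about 95%, with at least 55% of replicates also reaching it, limit read from the data; inconclusive = meets just one of the two conditions; inactive = meets neither condition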;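 also: plate controls were neutral control median for no effect and positive control median for full effect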
# NIH3T3 tox = kills mouse NIH/3T3 fibroblasts. cytotoxicity (signal decrease), % at 8.35 µM. NIH/3T3 viability, CellTiter-Glo ATP luminescence, 90 h. hit rate 14% among 5,600. shares compounds with T cruzi growth-1;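 active = mean signal decrease across replicates above about 35% based on untreated-well scatter, with enough replicates individually passing, limit read from the data; inconclusive = no rule stated though some were filed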;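 also: 0% = median of neutral control wells and 100% = median of positive control wells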
# 3T3 cytotox 2 = kills mouse NIH/3T3 fibroblasts; shares compounds with T cruzi growth-1; NIH/3T3 viability, CellTiter-Glo ATP luminescence, 90 h; inhibition, % at 24.9 µM; hit rate 56% among 5,600; AID 651744;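 active = mean loss of cell viability signal at or above a set limit, and enough replicates individually reaching it; inconclusive = meets only the mean limit or only the replicate share; inactive = meets neither condition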;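 also: 0% = median of neutral control wells and 100% = median of positive control wells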
# The depositor's hits bear a star; ? = inconclusive; . = not tested or not shown. The list is not random: actives were taken first. Their share in the collection is about 5.9%.
SMILES,GASC1 inh,T cruzi growth-1,IDH1 R132H inh,Pf Dd2 inh,T cruzi growth-2,T cruzi growth-3,NIH3T3 tox,3T3 cytotox 2
C[C@H](CO)N1C[C@H](C)[C@@H](CN(C)Cc2ccccc2)Oc2ccc(NC(=O)Nc3cccc4ccccc34)cc2CC1=O,0,69,0,-74,.,.,.,.
CN(C)C(=O)c1cccc(-c2ccc3c(c2)[C@H]2[C@H](CCN2C(=O)C2CCOCC2)[C@@H](CO)N3)c1,0,?,.,7,99*,31,-39,-9
COc1ccc(CNC(=O)c2cc3c(c(-c4cccc(-c5cccc(C#N)c5)c4)n2)[C@H](CCO)N([S@@](=O)C(C)(C)C)C3)cc1,-10,90,0,-80,.,.,.,.
CN1C(=O)c2cc(NC(=O)c3ccc(F)c(F)c3)ccc2OC[C@@H]2O[C@H](CC(=O)N[C@H]3CCN(Cc4ccccc4)C3)CC[C@H]21,1,111*,.,.,99*,58,-14,-11
COc1ccc(C)cc1S(=O)(=O)N1CCC(C(=O)Nc2cc([N+](=O)[O-])ccc2C)CC1,.,.,0,.,.,.,.,.
Cc1ccccc1S(=O)(=O)N1CCCCN2[C@@H](CO)[C@H](c3ccc(-c4cccc(F)c4)cc3)[C@@H]2C1,0,106*,.,-9,88,103*,56*,103*
Cc1ccc(NC(=O)CSc2c(C)n[nH]c2C)cc1Cl,.,.,0,.,.,.,.,.
C[C@@H]1CN([C@@H](C)CO)S(=O)(=O)c2ccc(C#Cc3cccc(F)c3)cc2O[C@H]1CN(C)S(=O)(=O)c1ccccc1F,-3,112*,-2,-79,110*,?,8,34*
COc1ccc(S(=O)(=O)Nc2ccc3c(c2)CC(=O)N([C@@H](C)CO)C[C@@H](C)[C@H](CN(C)Cc2ccc4c(c2)OCO4)O3)cc1,0,113*,0,-23,109*,85,19,23
COc1cccc(C(Nc2cc(C)ccn2)c2ccc3ccc(C)nc3c2O)c1 (configuration not stated),.,.,0,.,.,.,.,.
COc1ccc([N+](=O)[O-])cc1NC(=O)CCSc1ccc(C)cc1,.,.,-1,.,.,.,.,.
CC(=O)N(C)C[C@@H]1Oc2cc(-c3cccnc3)ccc2S(=O)(=O)N([C@H](C)CO)C[C@@H]1C,1,-120,0,24,.,.,.,.
C[C@@H]1CN([C@H](C)CO)C(=O)Cc2cc(NC(=O)Cc3cn(C)c4ccccc34)ccc2O[C@H]1CN(C)Cc1ccc(C(=O)Nc2ccccc2N)cc1,-1,?,-1,-16,91,37,5,15
COc1cccc(S(=O)(=O)N(C)C[C@@H]2Oc3cc(C#CCC(C)C)ccc3S(=O)(=O)N([C@@H](C)CO)C[C@H]2C)c1,0,96*,-4,?,103*,108*,43*,78*
CN(C)CC(=O)N1CCCCN2[C@@H](CO)[C@H](c3ccc(/C=C/c4ccccc4)cc3)[C@@H]2C1,-1,97*,.,-64,?,102*,117*,102*
Cc1ccc(OCC(=O)Nc2cccc(-c3nc4cc(Cl)ccc4o3)c2C)c(C)c1,.,.,0,.,.,.,.,.
CCC(=O)N(C)C[C@H]1Oc2cc(C#Cc3ccncc3)ccc2S(=O)(=O)N([C@H](C)CO)C[C@H]1C,17,107*,?,-45,38,36,13,38*
N#Cc1ccc(NC(=O)C2CCCCC2C(=O)O)cc1 (configuration not stated),.,.,0,.,.,.,.,.
OC(COc1ccccc1Cl)Cn1cnc2ccccc21 (configuration not stated),.,.,0,.,.,.,.,.
C[C@H](CO)N1C[C@H](C)[C@@H](CN(C)Cc2ccc(C(=O)O)cc2)Oc2ncc(C#CCN(C)C)cc2C1=O,3,-21,-1,5,.,.,.,.
CNC[C@@H]1Oc2ccc(NC(=O)NC3CCCCC3)cc2CC(=O)N([C@H](C)CO)C[C@H]1C,0,119*,0,48,22,-25,10,-13
